A short description of data set [1]: Oral bioavailability in monkey at 5 mg/kg. The conditions noted are these: rhesus monkey, in vivo. Format: ADME, organism-based, Macaca mulatta.
The subject of data set [2] is HT-29. As to the kind of experiment: Antitumor activity against human HT29 cells xenografted in mouse assessed as inhibition of tumor growth at 10 mg/kg, po relative to control. Format: functional.
Data set [3] is described as follows: Clearance in rat at 10 mg/kg. Format: ADME, organism-based. Details: dose 10 mg/kg. The note with it: in vivo.
The subject of data set [4] is HT-29. The data set can be described thus: Antitumor activity against human HT29 cells xenografted in mouse assessed as inhibition of tumor growth at 100 mg/kg, po relative to control. Format: functional.
The nature of data set [5]: Plasma concentration in mouse at 10 mg/kg, po after 12 hrs. The format is ADME, organism-based. Details: dose 10 mg/kg, route oral.
In data set [6] the test system is Mus musculus. The data set can be described thus: Inhibition of angiogenesis in Swiss Nu/Nu mouse assessed as hemoglobin content at 100 mg/kg, po by bFGF/matrigel plug assay. Format: functional.
Data set [7] is described as follows: Protein binding in mouse plasma by equilibrium dialysis. Format: ADME, cell-free. The conditions noted are these: read-out: PPB.
Data set [8] concerns HN5. As to the kind of experiment: Antitumor activity against human HN5 cells xenografted in mouse assessed as inhibition of tumor growth at 100 mg/kg, po relative to control. The format is functional. A general note: A xenograft is tissue or cells of one species grown in another, often human tumour cells in immunodeficient mice.
Data set [9] in a line: Plasma concentration in mouse at 100 mg/kg, po after 12 hrs. Format: ADME, organism-based. More on the design: dose 100 mg/kg, route oral.
For data set [10], the system named is HN5. The data set can be described thus: Antitumor activity against human HN5 cells xenografted in mouse assessed as inhibition of tumor growth at 30 mg/kg, po relative to control. Format: functional.
For data set [11], the system named is HT-29. As to the kind of experiment: Antitumor activity against human HT29 cells xenografted in mouse assessed as inhibition of tumor growth at 30 mg/kg, po relative to control. The format is functional.
Data set [12] can be described thus: AUC (0 to infinity) in mouse at 10 mg/kg, po. The format is ADME, organism-based. More on the design: time infinity, dose 10 mg/kg, route oral. The conditions noted are these: plasma.
Data set [13] is described as follows: Plasma concentration in mouse at 30 mg/kg, po after 12 hrs. The format is ADME, organism-based. Details: dose 30 mg/kg, route oral.
The subject of data set [14] is HN5. The data set can be described thus: Antitumor activity against human HN5 cells xenografted in mouse assessed as inhibition of tumor growth at 10 mg/kg, po relative to control. Format: functional.
Data set [15] is described as follows: Antitumor activity against human A375P cells xenografted in mouse assessed as inhibition of tumor growth at 30 mg/kg, po relative to control. Format: functional.
In data set [16] the test system is Mus musculus. The data set can be described thus: Inhibition of angiogenesis in Swiss Nu/Nu mouse assessed as hemoglobin content at 10 mg/kg, po by bFGF/matrigel plug assay. Format: functional.
A short description of data set [17]: AUC (0 to infinity) in mouse at 100 mg/kg, po. Details: time infinity, dose 100 mg/kg, route oral. The note with it: plasma. The format is ADME, organism-based.
The nature of data set [18]: AUC (0 to infinity) in mouse at 30 mg/kg, po. The conditions noted are these: plasma. Format: ADME, organism-based. Details: dose 30 mg/kg, route oral, time infinity.
Data set [19] in a line: Antitumor activity against human A375P cells xenografted in mouse assessed as inhibition of tumor growth at 10 mg/kg, po relative to control. Format: functional.
The nature of data set [20]: Oral bioavailability in rat at 10 mg/kg. The format is ADME, organism-based. The conditions noted are these: in vivo.
Data set [21] is described as follows: Clearance in monkey at 5 mg/kg. The format is ADME, organism-based, Macaca mulatta. More on the design: dose 5 mg/kg. The conditions noted are these: rhesus monkey, in vivo.
A short description of data set [22]: Oral bioavailability in dog at 1 mg/kg. Format: ADME, organism-based, Canis lupus familiaris. The note with it: in vivo.
A short description of data set [23]: Antitumor activity against human A375P cells xenografted in mouse assessed as inhibition of tumor growth at 100 mg/kg, po relative to control. Format: functional.
The nature of data set [24]: Clearance in dog at 1 mg/kg. Format: ADME, organism-based, Canis lupus familiaris. More on the design: dose 1 mg/kg. The note with it: in vivo.
The subject of data set [25] is Mus musculus. The data set can be described thus: Inhibition of angiogenesis in Swiss Nu/Nu mouse assessed as hemoglobin content at 30 mg/kg, po by bFGF/matrigel plug assay. Format: functional.
Data set [26] addresses T1, Vascular endothelial growth factor receptor 2 (Homo sapiens, UniProt P35968). As to the kind of experiment: Inhibition of VEGFR2.
Data set [27] has as its target Cytochrome P450 2C19 (Homo sapiens, UniProt P33261). The data set can be described thus: Inhibition of human recombinant CYP2C19. Format: ADME. The method in brief: (§1)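 Recombinant human CYP450 microsomal protein (0.1 mg/mL) with substrate in 50 mM potassium phosphate, pH 7.4. Compound (range of concentrations, methanol) preincubated 10 min at 37 °C. Reaction started with an NADPH-generating system. Fluorescent metabolite formation followed over 10 min. Rates converted to percent of mean control; IC50 from the slope of the plot. Miconazole included as positive control.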

Data set [28] concerns the target Cytochrome P450 2D6 (Homo sapiens, UniProt P10635). As to the kind of experiment: Inhibition of human recombinant CYP2D6. Format: ADME. The method in brief: as §1
The target of data set [29] is Cytochrome P450 2C9 (Homo sapiens, UniProt P11712). The data set can be described thus: Inhibition of human recombinant CYP2C9. Format: ADME.
Sequence of Cytochrome P450 2C9 (P11712 whole entry): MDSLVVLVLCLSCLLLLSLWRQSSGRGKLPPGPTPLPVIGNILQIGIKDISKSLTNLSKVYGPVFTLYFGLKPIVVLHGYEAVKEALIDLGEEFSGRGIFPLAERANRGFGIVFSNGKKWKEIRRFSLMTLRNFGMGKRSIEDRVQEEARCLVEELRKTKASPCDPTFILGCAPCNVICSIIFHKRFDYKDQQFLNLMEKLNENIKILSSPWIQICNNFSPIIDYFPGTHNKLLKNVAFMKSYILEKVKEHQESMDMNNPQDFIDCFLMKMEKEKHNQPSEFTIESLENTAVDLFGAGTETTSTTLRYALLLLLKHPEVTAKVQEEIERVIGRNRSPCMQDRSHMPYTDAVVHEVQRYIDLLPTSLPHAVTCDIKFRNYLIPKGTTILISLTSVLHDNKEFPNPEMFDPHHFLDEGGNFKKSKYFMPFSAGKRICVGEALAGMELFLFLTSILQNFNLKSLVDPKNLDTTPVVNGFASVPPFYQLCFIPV
The subject of data set [30] is HUVEC. The data set can be described thus: Inhibition of VEGF-induced HUVEC proliferation by BrdU incorporation method after 72 hrs. The format is functional, cell-based. The conditions noted are these: Homo sapiens. The method in brief:
(§2)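 HUVEC seeded in 5% FBS medium on type 1 collagen, held overnight at 37 °C, 5% CO2. Inhibitor at various concentrations added in serum-free medium. After 30 min, VEGF (10 ng/mL) or bFGF (0.3 ng/mL) added. Cells incubated a further 72 h, with BrdU (10 µM) present for the last 18–24 h. Incorporation read by ELISA; IC50 from fit of y = Vmax(1 − x/(K + x)).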
In general terms: Uptake of a labelled nucleoside into DNA is a usual measure of proliferation.

Data set [31] deals with T2, Cytochrome P450 3A4 (Homo sapiens, UniProt P08684). The data set can be described thus: Inhibition of human recombinant CYP3A4 using 7-benzyloxyquinoline substrate. The format is ADME. An outline of the steps: (§3)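 Recombinant human CYP450 microsomal protein (0.1 mg/mL) with substrate and a concentration range of compound (dissolved in methanol), preincubated 10 min at 37 °C in 50 mM potassium phosphate pH 7.4. Reaction started with an NADPH-generating system. Fluorescent metabolite formation followed over 10 min. Rates converted to percent of mean control rate, and IC50 derived from the plot. Miconazole served as positive control.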
T2 sequence (P08684 whole entry): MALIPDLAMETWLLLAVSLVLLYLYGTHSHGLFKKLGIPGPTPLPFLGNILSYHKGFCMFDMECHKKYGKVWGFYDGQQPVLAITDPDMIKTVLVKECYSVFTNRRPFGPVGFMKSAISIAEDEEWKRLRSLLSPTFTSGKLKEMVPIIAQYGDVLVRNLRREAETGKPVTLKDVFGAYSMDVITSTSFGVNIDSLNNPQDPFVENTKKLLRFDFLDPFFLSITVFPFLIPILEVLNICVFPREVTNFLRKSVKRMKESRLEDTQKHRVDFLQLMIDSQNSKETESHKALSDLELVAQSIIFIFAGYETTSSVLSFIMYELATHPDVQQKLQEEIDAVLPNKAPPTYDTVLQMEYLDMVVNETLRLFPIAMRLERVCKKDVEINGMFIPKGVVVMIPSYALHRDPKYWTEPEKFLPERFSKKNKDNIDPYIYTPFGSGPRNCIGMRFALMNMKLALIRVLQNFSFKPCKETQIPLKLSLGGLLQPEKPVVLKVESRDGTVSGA

For data set [32], the target named is T2, Cytochrome P450 3A4. As to the kind of experiment: Inhibition of human recombinant CYP3A4 using diethoxyfluorescein substrate. The format is ADME. The method in brief:
as §3

Data set [33] deals with T1, Vascular endothelial growth factor receptor 2. The data set can be described thus: Inhibition of human recombinant VEGFR2.
For data set [34], the system named is HUVEC. As to the kind of experiment: Inhibition of VEGF-induced HUVEC proliferation. Format: functional, cell-based. The conditions noted are these: Homo sapiens. An outline of the steps: as §2
Data set [35] concerns HUVEC. As to the kind of experiment: Inhibition of basic-fibroblast growth factor-induced HUVEC proliferation. The conditions noted are these: Homo sapiens. The format is functional, cell-based. An outline of the steps: as §2

Where only a bound is given, the exact number is not on record here.

The source of these data is ChEMBL document CHEMBL1155848 (J Med Chem, 2008).

T1 sequence (P35968 whole entry): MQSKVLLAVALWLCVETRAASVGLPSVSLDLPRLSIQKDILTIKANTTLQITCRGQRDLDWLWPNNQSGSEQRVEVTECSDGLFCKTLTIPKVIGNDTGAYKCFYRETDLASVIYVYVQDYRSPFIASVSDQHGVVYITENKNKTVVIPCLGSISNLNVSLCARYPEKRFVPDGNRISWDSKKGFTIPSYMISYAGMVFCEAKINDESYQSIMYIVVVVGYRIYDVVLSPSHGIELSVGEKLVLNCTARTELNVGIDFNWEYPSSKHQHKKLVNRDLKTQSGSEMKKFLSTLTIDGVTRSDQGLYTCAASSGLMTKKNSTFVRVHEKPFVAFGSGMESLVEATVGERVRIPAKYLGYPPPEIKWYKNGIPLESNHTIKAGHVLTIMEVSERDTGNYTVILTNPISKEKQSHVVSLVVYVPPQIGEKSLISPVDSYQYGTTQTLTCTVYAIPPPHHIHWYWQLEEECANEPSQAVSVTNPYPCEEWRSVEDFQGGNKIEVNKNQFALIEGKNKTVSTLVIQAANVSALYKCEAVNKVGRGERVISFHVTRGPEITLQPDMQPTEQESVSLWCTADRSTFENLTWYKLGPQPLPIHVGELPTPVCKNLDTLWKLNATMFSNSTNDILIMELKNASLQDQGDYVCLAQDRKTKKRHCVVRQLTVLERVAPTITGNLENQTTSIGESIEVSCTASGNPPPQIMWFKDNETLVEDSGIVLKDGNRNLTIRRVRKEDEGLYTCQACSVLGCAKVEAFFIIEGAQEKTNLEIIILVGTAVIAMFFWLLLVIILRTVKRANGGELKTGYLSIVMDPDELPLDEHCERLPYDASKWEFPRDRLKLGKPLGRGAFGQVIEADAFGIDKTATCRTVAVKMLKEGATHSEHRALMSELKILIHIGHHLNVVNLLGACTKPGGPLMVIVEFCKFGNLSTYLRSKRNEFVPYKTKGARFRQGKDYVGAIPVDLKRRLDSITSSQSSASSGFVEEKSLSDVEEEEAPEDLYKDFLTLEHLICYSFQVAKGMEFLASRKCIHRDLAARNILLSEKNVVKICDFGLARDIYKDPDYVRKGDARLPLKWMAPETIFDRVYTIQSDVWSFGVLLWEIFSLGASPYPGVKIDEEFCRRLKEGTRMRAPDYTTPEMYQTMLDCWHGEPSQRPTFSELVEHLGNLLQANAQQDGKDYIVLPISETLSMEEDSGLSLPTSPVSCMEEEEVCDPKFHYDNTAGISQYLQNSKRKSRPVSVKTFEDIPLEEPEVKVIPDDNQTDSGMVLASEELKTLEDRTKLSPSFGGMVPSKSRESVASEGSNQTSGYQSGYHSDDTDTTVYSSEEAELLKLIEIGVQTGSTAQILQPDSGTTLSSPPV
Sequence of Cytochrome P450 2D6 (P10635 whole entry): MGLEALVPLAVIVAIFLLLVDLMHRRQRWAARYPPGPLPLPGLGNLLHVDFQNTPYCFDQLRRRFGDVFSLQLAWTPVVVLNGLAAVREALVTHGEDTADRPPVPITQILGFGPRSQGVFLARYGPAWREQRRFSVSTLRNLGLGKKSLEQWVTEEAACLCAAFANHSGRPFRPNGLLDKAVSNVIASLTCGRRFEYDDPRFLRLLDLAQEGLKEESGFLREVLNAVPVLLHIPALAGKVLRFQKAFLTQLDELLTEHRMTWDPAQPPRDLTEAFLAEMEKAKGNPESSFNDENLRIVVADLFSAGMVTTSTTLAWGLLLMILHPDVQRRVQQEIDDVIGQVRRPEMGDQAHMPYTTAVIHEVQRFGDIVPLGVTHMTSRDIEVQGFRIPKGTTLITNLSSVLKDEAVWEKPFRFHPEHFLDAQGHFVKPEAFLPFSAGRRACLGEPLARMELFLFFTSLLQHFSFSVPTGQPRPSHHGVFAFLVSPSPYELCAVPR
Sequence of Cytochrome P450 2C19 (P33261 whole entry): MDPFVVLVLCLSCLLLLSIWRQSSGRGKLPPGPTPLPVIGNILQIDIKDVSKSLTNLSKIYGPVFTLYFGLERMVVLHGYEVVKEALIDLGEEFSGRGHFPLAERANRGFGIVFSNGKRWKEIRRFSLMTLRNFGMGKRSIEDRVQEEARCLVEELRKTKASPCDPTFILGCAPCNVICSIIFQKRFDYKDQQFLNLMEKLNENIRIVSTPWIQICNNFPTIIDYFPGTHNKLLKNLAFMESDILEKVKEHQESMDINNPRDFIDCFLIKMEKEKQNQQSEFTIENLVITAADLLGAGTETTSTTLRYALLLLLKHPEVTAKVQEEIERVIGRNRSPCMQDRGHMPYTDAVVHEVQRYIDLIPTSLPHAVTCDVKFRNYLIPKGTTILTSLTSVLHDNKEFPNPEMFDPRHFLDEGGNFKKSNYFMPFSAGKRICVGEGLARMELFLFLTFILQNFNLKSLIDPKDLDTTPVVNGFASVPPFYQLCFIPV

Usually bioavailability stands for the share of a dose that reaches the circulation, judged against a reference dose that is usually intravenous. As a reminder, the inhibition in vivo is the relative decrease from the control value, in per cent. In general, clearance refers to the rate of elimination divided by the concentration. The term AUC(0-inf) denotes the area under the concentration-time curve extrapolated to infinity. Regarding `Cc1ccc(Nc2nccc(N(C)c3ccc4c(C)n(C)nc4c3)n2)cc1S(N)(=O)=O` [PAZOPANIB], the bioavailability in data set [1] was found to be 65%; in data set [20], 72%; in [22] it was 47%. Further, the inhibition in vivo at 10 mg/kg is 32% in data set [2], 99% in data set [14], 0% in data set [16] and 16% in data set [19]. For the same compound, the clearance in [3], in [21] and in data set [24] was 1.4 mL/min/kg in each case. Moreover, the inhibition in vivo at 100 mg/kg in [4] came out at 69%; in data set [6], 83%; in data set [8] it was 110%; in data set [23], 55%. Also, the concentration at 12 h in [5] amounted to 6320 ng/mL; in [9], 38500 ng/mL; in [13] it was 24800 ng/mL. The fraction unbound in data set [7] was less than 0.001. The inhibition in vivo at 30 mg/kg in [10] came out at 102%; in [11], 59%; in data set [15], 35%; in [25], 57%. Also, the AUC(0-inf) in data set [12] turned out to be 220 µg·h/mL; in data set [17], 1140 µg·h/mL; in [18], 657 µg·h/mL.

As a reminder, the IC50 is the concentration that gives 50% inhibition. In turn, `COc1cc2ncnc(Nc3ccc4c(C)n[nH]c4c3)c2cc1OC` showed a 50% inhibitory concentration (IC50) in data set [26] of 0.0017 µM.

Take `Cc1nn(C)c2cc(N(C)c3ccnc(Nc4cccc(S(N)(=O)=O)c4)n3)ccc12` [GW770220A]: the IC50 was 9.3 µM in data set [27]; 6.3 µM in data set [28]; 1 µM in data set [29]; 1.4 µM in data set [30]; 1.7 µM in data set [31]; 13 µM in data set [32].

For `CCS(=O)(=O)c1ccc(OC)c(Nc2nccc(N(C)c3ccc4c(C)n[nH]c4c3)n2)c1`, the clearance in data set [3] worked out at 10 mL/min/kg. In data set [20], this compound gave a bioavailability of 65%.

On to `Cc1nc2cc(N(C)c3ccnc(Nc4cccc(S(N)(=O)=O)c4)n3)ccc2n1C`, for which the half-maximal inhibitory concentration (IC50) in data set [27] was determined as 33 µM; in data set [28] it was 33 µM; in data set [29], 9 µM; in [30], 1.4 µM; in [31], 45 µM; in [32] it was 27 µM.

For `CN(c1ccc2cn(C)nc2c1)c1ccnc(Nc2cccc(S(N)(=O)=O)c2)n1`, the IC50 in [27] came out at 9.2 µM; in data set [28], 18 µM; in data set [29], 2.9 µM; in [30] it was 0.11 µM; in data set [31], 3.9 µM; in [32] it was 4.7 µM.

Turning to `Cc1nc2ccc(N(C)c3ccnc(Nc4cccc(S(N)(=O)=O)c4)n3)cc2n1C`, the IC50 in data set [27] is 26 µM; in [28] it was 25 µM; in data set [29] it was 15 µM; in [30], 2.8 µM; in data set [31], 1.7 µM; in data set [32], 26 µM.

With `Cc1n[nH]c2cc(N(C)c3ccnc(Nc4cccc(S(N)(=O)=O)c4)n3)ccc12`, the concentration for half-maximal inhibition (IC50) in [27] is 7.2 µM; in data set [28], 4.8 µM; in [29], 0.7 µM; in [30], 0.094 µM; in data set [31], 16 µM; in data set [32], 7.6 µM.

`Fc1cnc(Nc2cccc(Br)c2)nc1Nc1cccc(Br)c1`: in data set [26], the IC50 was 0.4 µM.

In the case of `Cc1c2ccc(N(C)c3ccnc(Nc4cccc(S(N)(=O)=O)c4)n3)cc2nn1C`, the IC50 in [27] amounted to 20 µM; in data set [28], 16 µM; in [29], 1.4 µM; in data set [30], 0.023 µM; in data set [31] it was 31 µM; in data set [32], 16 µM.

Consider `COc1cc2ncnc(Nc3ccc(C)c(O)c3)c2cc1OC`, for which the IC50 in [33] was determined as 0.0006 µM.

For `COc1cc(Nc2nccc(Nc3ccc4c(C)n[nH]c4c3)n2)cc(OC)c1OC` [GW612286X], the clearance in data set [3] came to 16 mL/min/kg. This compound displayed a bioavailability in [20] of 85%. The compound also came in with an IC50 in [34] of 0.18 µM.

Compound `COc1cc2/c(=N/c3ccc(Br)cc3F)nc[nH]c2cc1OCC1CCN(C)CC1` [VANDETANIB] showed an IC50 in data set [34] of 0.4 µM.

Regarding `Cc1ccc(Nc2ccnc(Nc3cccc(Br)c3)n2)cc1O`, the half-inhibitory concentration (IC50) in [35] was found to be 3.5 µM; in [34] it was 0.54 µM; in data set [26], 0.0063 µM.

As to `Cc1c2ccc(N(C)c3ccnc(Nc4cccc(S(N)(=O)=O)c4)n3)cc2nn1Cc1ccccc1`, the IC50 in data set [27] came out at 1.4 µM; in [28], 66 µM; in data set [29], 0.5 µM; in [30] it was 11 µM; in data set [31], 79 µM; in data set [32], 74 µM.

In [3], `CCS(=O)(=O)c1ccc(OC)c(Nc2nccc(Nc3ccc4c(C)n[nH]c4c3)n2)c1` showed a clearance of 40 mL/min/kg. Moreover, the IC50 in data set [35] is 13 µM; in data set [34], 0.13 µM. This compound yielded a bioavailability in data set [20] of 28%.
